One experiment relates to A2780cis cells. Description: Colony formation assay, A2780cis. Type of experiment: cell-based. The gist of the method: (§1)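 A2780 (1×10^3) or A2780cis (2×10^3) cells were seeded per 3.5-cm dish and grown 24 h. They were exposed 72 h to test compound or cisplatin at 1X or 2X IC50, then PBS-washed. Fresh medium followed for 5 days at 37°C. Staining was 0.5% crystal violet in 25% methanol, 10 min RT. Clusters of ≥50 cells were counted by microscope. Colonies expressed as % of control.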

The next experiment deals with A2780 cells. Briefly: Colony formation assay, A2780. The format is cell-based. The gist of the method:
as §1

The mark [1] stands for this setting: IC50 and 2X IC50 concentrations, 72 h treatment, vs control.

SMILES strings stand for the structures.

Consider `N.N.[Cl][Pt][Cl]` [cisplatin], for which the colony formation result with A2780cis cells (setting [1]) and in the experiment with A2780 cells (setting [1]) was “almost completely inhibited” each time. Also, the “cells per colony after treatment (unable to divide)” value in the experiment with A2780cis cells (colony formation assay) and in the experiment on A2780 cells (colony formation assay) was 3–5 cells/colony each time.

Source of the values: article PMC8721857 (Oncology Letters, 2021).
